ChEMBL document CHEMBL2150909, “Imidazo[1,2-a]pyridines: orally active positive allosteric modulators of the metabotropic glutamate 2 receptor” (J Med Chem, 2012)
Active and inactive are the calls of the source. No cut-off for these calls is given here.

Assays:
[1] = molecular target: T1, Metabotropic glutamate receptor 2 (Homo sapiens, UniProt Q14416); experiment: Agonist activity at human mGlu 2 expressed in CHO cells assessed as [35S]GTPgammaS binding by liquid scintillation analysis; format: functional, cell-based
Method in brief: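 Membranes from butyrate-stimulated (5 mM, 24 h) CHO cells expressing human mGlu2. Preincubated 30 min at 30 °C in HEPES pH 7.4 with NaCl, MgCl2, 50 μM GDP and saponin; modulator 0.3 nM–50 μM, no added glutamate. [35S]GTPγS 0.1 nM final, 30 min at 30 °C, filtered, scintillation counted. Nonspecific binding defined with cold GTP; 11 concentrations in duplicate, ≥3 curves.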

[2] = molecular target: T1, Metabotropic glutamate receptor 2; experiment: Agonist activity at human mGlu 2 expressed in CHO cells by PAM assay relative to glutamate; format: functional, cell-based
Method in brief: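 The assay measured [35S]GTPγS binding to membranes from CHO cells expressing human mGluR2. Cells were butyrate-stimulated (5 mM, 24 h) before membranes were prepared. Membranes were preincubated for 30 min at 30 °C in HEPES pH 7.4 buffer (NaCl, MgCl2, 50 μM GDP) with compound (0.3 nM–50 μM, 11 concentrations) plus EC25 glutamate. [35S]GTPγS (0.1 nM final) was then added for 30 min at 30 °C. Bound label was collected by filtration and counted. Runs were done at least in triplicate with duplicate points, and a four-parameter logistic fit gave the values.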

[3] = Metabolic stability of human liver microsomes assessed as compound metabolized at 5 uM after 15 mins; format: ADME, Microsome; details: read-out: Drug metabolism
Method in brief: (§1)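 Test compound at 5 μM incubated 15 min with rat or human liver microsomes; read-out is percent of compound metabolized.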

[4] = Metabolic stability of Sprague-Dawley rat liver microsomes assessed as compound metabolized at 5 uM after 15 mins; format: ADME, Microsome; details: read-out: Drug metabolism; method in brief: as §1
[5] = molecular target: Metabotropic glutamate receptor 1 (Homo sapiens) (UniProt Q13255); experiment: Agonist activity at human mGlu 1 expressed in HEK293 cells at 10 uM by Ca+2 assay; format: functional, cell-based
Method in brief: (§2)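 Ca2+ assays on human mGlu1, mGlu3, mGlu5, mGlu7 or mGlu8 receptors, each expressed in HEK293 cells; compound tested at 10 μM for agonist and antagonist activity.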

[6] = molecular target: Metabotropic glutamate receptor 3 (Homo sapiens) (UniProt Q14832); experiment: Agonist activity at human mGlu 3 expressed in HEK293 cells at 10 uM by Ca+2 assay; format: functional, cell-based; method in brief: as §2
Chain of Metabotropic glutamate receptor 3 (Homo sapiens) (Q14832 23-879 limits assumed): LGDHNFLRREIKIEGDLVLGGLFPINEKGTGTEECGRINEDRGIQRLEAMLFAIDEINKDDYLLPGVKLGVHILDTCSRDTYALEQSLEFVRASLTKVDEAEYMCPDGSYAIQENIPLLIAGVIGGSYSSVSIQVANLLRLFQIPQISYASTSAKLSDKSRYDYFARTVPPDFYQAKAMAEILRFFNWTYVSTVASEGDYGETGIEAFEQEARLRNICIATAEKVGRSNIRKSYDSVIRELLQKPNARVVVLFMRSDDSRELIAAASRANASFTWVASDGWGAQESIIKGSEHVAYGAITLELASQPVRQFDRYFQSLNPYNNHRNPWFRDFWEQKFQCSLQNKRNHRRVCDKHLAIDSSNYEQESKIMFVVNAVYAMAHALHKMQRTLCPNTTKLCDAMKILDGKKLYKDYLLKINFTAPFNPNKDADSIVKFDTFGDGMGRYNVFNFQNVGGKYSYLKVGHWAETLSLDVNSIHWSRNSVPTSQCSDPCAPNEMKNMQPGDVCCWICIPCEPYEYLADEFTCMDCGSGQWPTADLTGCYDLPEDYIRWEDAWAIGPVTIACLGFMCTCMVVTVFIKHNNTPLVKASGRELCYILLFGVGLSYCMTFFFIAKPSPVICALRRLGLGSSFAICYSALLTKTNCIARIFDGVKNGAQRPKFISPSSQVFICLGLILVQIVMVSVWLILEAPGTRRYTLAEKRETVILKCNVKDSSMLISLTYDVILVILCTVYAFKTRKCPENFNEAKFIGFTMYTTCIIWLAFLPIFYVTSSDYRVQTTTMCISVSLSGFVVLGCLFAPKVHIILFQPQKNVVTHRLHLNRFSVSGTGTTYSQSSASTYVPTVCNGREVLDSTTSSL

[7] = molecular target: Metabotropic glutamate receptor 5 (Homo sapiens) (UniProt P41594); experiment: Agonist activity at human mGlu 5 expressed in HEK293 cells at 10 uM by Ca+2 assay; format: functional, cell-based; method in brief: as §2
Chain of Metabotropic glutamate receptor 5 (Homo sapiens) (P41594 21-1212 limits assumed): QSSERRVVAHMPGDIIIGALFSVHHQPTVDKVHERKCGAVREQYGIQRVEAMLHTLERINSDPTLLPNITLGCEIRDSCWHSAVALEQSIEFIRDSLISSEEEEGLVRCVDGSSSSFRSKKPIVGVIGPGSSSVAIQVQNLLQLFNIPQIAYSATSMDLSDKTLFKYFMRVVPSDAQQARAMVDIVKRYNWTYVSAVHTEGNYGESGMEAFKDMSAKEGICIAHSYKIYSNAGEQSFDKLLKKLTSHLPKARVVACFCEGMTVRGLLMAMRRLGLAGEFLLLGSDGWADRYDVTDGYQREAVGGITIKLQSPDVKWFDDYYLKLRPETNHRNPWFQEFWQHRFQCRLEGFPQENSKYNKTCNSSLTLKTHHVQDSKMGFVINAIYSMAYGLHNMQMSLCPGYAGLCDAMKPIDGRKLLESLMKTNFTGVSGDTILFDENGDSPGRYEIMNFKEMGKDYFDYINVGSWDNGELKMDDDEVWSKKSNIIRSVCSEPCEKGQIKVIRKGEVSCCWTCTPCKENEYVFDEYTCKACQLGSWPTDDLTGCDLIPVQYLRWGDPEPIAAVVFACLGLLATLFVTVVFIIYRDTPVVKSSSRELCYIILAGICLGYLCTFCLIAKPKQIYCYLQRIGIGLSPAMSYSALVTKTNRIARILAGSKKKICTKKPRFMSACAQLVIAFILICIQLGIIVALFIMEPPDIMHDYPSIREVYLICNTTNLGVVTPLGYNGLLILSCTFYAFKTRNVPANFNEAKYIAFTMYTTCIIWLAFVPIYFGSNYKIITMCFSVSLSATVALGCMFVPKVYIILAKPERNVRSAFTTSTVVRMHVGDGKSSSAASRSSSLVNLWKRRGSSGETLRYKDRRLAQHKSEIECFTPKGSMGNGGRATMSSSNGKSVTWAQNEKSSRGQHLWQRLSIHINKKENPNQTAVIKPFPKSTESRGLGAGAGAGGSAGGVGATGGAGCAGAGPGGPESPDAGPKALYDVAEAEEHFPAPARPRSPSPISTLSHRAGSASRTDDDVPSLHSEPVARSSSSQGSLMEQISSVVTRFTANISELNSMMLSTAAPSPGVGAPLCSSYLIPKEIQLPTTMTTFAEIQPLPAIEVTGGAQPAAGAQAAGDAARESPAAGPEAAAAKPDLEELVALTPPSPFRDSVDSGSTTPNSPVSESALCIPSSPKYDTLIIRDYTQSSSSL

[8] = molecular target: T2, Metabotropic glutamate receptor 7 (Homo sapiens, UniProt Q14831); experiment: Agonist activity at human mGlu 7 expressed in HEK293 cells by Ca+2 assay; format: functional, cell-based
[9] = molecular target: Metabotropic glutamate receptor 8 (Homo sapiens) (UniProt O00222); experiment: Agonist activity at human mGlu 8 expressed in HEK293 cells at 10 uM by Ca+2 assay; format: functional, cell-based; method in brief: as §2
Chain of Metabotropic glutamate receptor 8 (Homo sapiens) (O00222 whole entry): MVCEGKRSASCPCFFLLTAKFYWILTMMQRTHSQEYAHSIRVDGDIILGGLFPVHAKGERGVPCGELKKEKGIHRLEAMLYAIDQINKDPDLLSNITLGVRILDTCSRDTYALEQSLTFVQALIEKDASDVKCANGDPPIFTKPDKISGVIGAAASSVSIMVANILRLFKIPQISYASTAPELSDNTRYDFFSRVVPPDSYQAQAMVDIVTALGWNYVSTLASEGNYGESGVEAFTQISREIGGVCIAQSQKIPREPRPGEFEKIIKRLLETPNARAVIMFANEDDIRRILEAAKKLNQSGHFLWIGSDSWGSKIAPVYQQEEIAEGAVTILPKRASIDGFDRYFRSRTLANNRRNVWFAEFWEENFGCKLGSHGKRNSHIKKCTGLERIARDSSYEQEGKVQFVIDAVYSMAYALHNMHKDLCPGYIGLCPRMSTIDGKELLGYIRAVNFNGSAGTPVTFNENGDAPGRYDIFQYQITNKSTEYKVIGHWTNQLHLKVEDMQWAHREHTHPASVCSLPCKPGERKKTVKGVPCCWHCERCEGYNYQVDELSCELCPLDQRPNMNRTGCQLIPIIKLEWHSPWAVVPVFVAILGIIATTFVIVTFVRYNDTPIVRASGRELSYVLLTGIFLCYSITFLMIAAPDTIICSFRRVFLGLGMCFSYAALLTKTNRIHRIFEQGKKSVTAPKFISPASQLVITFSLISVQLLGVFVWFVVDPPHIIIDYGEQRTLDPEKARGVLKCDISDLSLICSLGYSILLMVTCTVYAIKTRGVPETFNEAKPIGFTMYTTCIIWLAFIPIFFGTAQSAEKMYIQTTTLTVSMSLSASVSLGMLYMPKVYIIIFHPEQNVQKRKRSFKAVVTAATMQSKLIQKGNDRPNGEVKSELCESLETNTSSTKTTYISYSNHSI

[10] = molecular target: Metabotropic glutamate receptor 4 (Homo sapiens) (UniProt Q14833); experiment: Agonist activity at human mGlu 4 expressed in L929 cells assessed as [35S]GTPgammaS binding by liquid scintillation counting; format: functional, cell-based
Chain of Metabotropic glutamate receptor 4 (Homo sapiens) (Q14833 whole entry): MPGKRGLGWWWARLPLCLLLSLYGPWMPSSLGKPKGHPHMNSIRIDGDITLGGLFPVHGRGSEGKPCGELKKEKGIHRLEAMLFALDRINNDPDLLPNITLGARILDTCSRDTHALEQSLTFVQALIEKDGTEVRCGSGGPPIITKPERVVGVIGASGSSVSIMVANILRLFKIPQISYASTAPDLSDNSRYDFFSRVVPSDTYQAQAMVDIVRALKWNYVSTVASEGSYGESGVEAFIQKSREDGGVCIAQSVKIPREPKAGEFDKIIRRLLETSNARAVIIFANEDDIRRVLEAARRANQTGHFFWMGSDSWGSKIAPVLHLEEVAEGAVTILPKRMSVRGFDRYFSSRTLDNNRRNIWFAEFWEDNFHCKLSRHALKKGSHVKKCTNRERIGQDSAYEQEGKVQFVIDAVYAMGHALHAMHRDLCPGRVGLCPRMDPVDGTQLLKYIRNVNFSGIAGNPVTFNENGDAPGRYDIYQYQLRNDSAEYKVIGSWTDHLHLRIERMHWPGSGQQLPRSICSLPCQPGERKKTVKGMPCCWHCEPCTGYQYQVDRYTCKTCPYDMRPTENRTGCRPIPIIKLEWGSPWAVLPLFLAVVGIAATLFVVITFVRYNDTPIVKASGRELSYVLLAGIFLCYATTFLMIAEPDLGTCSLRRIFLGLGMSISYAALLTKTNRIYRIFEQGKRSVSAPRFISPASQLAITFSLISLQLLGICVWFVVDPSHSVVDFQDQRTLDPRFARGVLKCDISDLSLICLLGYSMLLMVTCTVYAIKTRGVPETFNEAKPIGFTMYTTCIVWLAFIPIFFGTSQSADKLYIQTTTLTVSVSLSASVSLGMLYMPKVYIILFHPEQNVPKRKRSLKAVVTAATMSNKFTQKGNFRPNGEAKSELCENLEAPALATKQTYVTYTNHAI
Method in brief: (§3)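 [35S]GTPγS functional assays on human mGlu4 or rat mGlu6 receptors expressed in L929 or CHO cells; agonist and antagonist modes tested at 10 μM.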

[11] = molecular target: Metabotropic glutamate receptor 6 (Rattus norvegicus) (UniProt P35349); experiment: Agonist activity at rat mGlu 6 expressed in CHO cells assessed as [35S]GTPgammaS binding by liquid scintillation counting; format: functional, cell-based; method in brief: as §3
Chain of Metabotropic glutamate receptor 6 (Rattus norvegicus) (P35349 whole entry): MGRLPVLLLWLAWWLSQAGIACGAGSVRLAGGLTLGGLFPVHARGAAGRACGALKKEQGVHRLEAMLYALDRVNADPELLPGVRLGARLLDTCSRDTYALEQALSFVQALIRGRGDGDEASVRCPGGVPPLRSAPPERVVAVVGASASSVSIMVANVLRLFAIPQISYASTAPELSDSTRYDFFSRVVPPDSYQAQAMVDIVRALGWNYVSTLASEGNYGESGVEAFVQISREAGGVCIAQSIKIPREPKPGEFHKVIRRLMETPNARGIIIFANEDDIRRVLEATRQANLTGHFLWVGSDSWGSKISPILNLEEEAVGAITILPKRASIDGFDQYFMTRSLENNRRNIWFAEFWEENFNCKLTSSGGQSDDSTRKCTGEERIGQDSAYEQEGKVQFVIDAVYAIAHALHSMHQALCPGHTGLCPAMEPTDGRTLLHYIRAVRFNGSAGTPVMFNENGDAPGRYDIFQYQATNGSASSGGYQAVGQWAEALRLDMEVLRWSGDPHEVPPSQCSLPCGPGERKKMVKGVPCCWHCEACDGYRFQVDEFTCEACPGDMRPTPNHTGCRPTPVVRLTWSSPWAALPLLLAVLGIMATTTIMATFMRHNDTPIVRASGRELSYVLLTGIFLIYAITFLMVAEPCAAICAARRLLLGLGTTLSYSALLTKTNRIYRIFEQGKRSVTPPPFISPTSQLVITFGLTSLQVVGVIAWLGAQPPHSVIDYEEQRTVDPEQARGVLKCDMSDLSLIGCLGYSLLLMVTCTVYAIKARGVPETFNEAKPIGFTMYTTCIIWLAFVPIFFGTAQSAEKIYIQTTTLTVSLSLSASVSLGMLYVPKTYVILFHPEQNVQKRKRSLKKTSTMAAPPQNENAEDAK

[12] = Cmax in Sprague-Dawley rat at 10 mg/kg, po and 2.5 mg/kg, iv; format: ADME, organism-based; details: in vivo
Method in brief: (§4)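 Rat PK: compounds formulated in 20% HP-β-CD at pH 4 and given orally and intravenously. Values are geometric means of at least two runs ± SEM.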

[13] = Tmax in Sprague-Dawley rat at 10 mg/kg, po and 2.5 mg/kg, iv; format: ADME, organism-based; details: in vivo; method in brief: as §4
[14] = AUC (0 to infinity) in Sprague-Dawley rat at 10 mg/kg, po and 2.5 mg/kg, iv; format: ADME, organism-based; details: plasma; method in brief: as §4
[15] = Half life in Sprague-Dawley rat at 10 mg/kg, po and 2.5 mg/kg, iv; format: ADME, organism-based; details: in vivo; method in brief: as §4
[16] = Clearance in Sprague-Dawley rat at 10 mg/kg, po and 2.5 mg/kg, iv; format: ADME, organism-based; details: in vivo
[17] = Drug uptake in Sprague-Dawley rat brain at 10 mg/kg, sc after 1 hr; format: ADME, organism-based; set-up: dose 10 mg/kg, route subcutaneous; details: read-out: Drug uptake
Method in brief: (§5)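 Brain exposure in male Sprague-Dawley rats after a 10 mg/kg subcutaneous dose, vehicle 20% HP-β-CD at pH 4. Brain level measured in ng/g alongside plasma in ng/mL; geometric mean of at least two runs ± SEM.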

[18] = Drug uptake in Sprague-Dawley rat brain at 10 mg/kg, sc after 2 hrs; format: ADME, organism-based; set-up: dose 10 mg/kg, route subcutaneous; details: read-out: Drug uptake; method in brief: as §5
[19] = Drug uptake in Sprague-Dawley rat brain at 10 mg/kg, sc after 4 hrs; format: ADME, organism-based; set-up: dose 10 mg/kg, route subcutaneous; details: read-out: Drug uptake; method in brief: as §5
[20] = Plasma concentration in Sprague-Dawley rat at 10 mg/kg, sc after 1 hr; format: ADME, organism-based; set-up: dose 10 mg/kg, route subcutaneous
Method in brief: (§6)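 Male Sprague−Dawley rats given 10 mg/kg subcutaneously, vehicle 20% HP-β-CD at pH 4. Plasma (ng/mL) and brain (ng/g) drug levels determined at the listed post-dose time; B/P ratio derived from them. Values are geometric means of at least two runs ± SEM.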

[21] = Plasma concentration in Sprague-Dawley rat at 10 mg/kg, sc after 2 hrs; format: ADME, organism-based; set-up: dose 10 mg/kg, route subcutaneous; method in brief: as §6
[22] = Plasma concentration in Sprague-Dawley rat at 10 mg/kg, sc after 4 hrs; format: ADME, organism-based; set-up: dose 10 mg/kg, route subcutaneous; method in brief: as §6
[23] = Ratio of drug level in brain to plasma of Sprague-Dawley rat at 10 mg/kg, sc after 1 hr; format: ADME, organism-based; set-up: dose 10 mg/kg, route subcutaneous; details: read-out: BPR; method in brief: as §6
[24] = Ratio of drug level in brain to plasma of Sprague-Dawley rat at 10 mg/kg, sc after 2 hrs; format: ADME, organism-based; set-up: dose 10 mg/kg, route subcutaneous; details: read-out: BPR; method in brief: as §6
[25] = Ratio of drug level in brain to plasma of Sprague-Dawley rat at 10 mg/kg, sc after 4 hrs; format: ADME, organism-based; set-up: dose 10 mg/kg, route subcutaneous; details: brain and plasma, read-out: BPR; method in brief: as §6
[26] = molecular target: Metabotropic glutamate receptor 1 (Homo sapiens) (UniProt Q13255); experiment: Antagonist activity at human mGlu 1 expressed in HEK293 cells at 10 uM by Ca+2 assay; format: functional, cell-based; method in brief: as §2
[27] = molecular target: Metabotropic glutamate receptor 3 (Homo sapiens) (UniProt Q14832); experiment: Antagonist activity at human mGlu 3 expressed in HEK293 cells at 10 uM by Ca+2 assay; format: functional, cell-based; method in brief: as §2
[28] = molecular target: Metabotropic glutamate receptor 5 (Homo sapiens) (UniProt P41594); experiment: Antagonist activity at human mGlu 5 expressed in HEK293 cells at 10 uM by Ca+2 assay; format: functional, cell-based; method in brief: as §2
[29] = molecular target: T2, Metabotropic glutamate receptor 7; experiment: Antagonist activity at human mGlu 7 expressed in HEK293 cells at 10 uM by Ca+2 assay; format: functional, cell-based; method in brief: as §2
[30] = molecular target: Metabotropic glutamate receptor 8 (Homo sapiens) (UniProt O00222); experiment: Antagonist activity at human mGlu 8 expressed in HEK293 cells at 10 uM by Ca+2 assay; format: functional, cell-based; method in brief: as §2
[31] = molecular target: Metabotropic glutamate receptor 4 (Homo sapiens) (UniProt Q14833); experiment: Antagonist activity at human mGlu 4 expressed in L929 cells assessed inhibition of [35S]GTPgammaS binding by liquid scintillation counting; format: functional, cell-based; method in brief: as §3
[32] = molecular target: Metabotropic glutamate receptor 6 (Rattus norvegicus) (UniProt P35349); experiment: Antagonist activity at rat mGlu 6 expressed in CHO cells assessed as inhibition of [35S]GTPgammaS binding by liquid scintillation counting; format: functional, cell-based; method in brief: as §3
[33] = Oral bioavailability in Sprague-Dawley rat at 10 mg/kg; format: ADME, organism-based; details: in vivo
Method in brief: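 Male Sprague-Dawley rats given 10 mg/kg orally and/or 1.25 mg/kg intravenously; compound formulated in 20% HP-β-CD at pH 4. Cmax, tmax, AUC0−inf, t1/2, clearance and oral bioavailability F derived from plasma levels; geometric mean of at least two runs ± SEM.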

Structure (SMILES): O[C@H]1CC[C@H](n2ccc3cc(-c4ccn5c(CC(F)(F)F)cnc5c4Cl)ccc32)CC1
- EC50 [1]: 160 nM
- Emax [2]: 244%
- metabolised at 0.25 h, 5 µM [3]: 14%
- metabolised at 0.25 h, 5 µM [4]: 8%
- Activity [5]: inactive
- Activity [6]: inactive
- Activity [7]: inactive
- EC50 [8]: 5200 nM
- Activity [9]: inactive
- Activity [10]: inactive
- Activity [11]: inactive
- Cmax [12]: 1140 ng/mL
- Tmax [13]: 3.3 h
- AUC(0-inf) [14]: 10600 ng·h/mL
- half-life [15]: 4.3 h
- clearance [16]: 15 mL/min/kg
- concentration at 1 h [17]: 932 ng/g
- concentration at 2 h [18]: 1040 ng/g
- concentration at 4 h [19]: 843 ng/g
- concentration at 1 h [20]: 3810 ng/mL
- concentration at 2 h [21]: 3730 ng/mL
- concentration at 4 h [22]: 1950 ng/mL
- Kp at 1 h [23]: 0.2
- Kp at 2 h [24]: 0.3
- Kp at 4 h [25]: 0.4
- Activity [26]: inactive
- Activity [27]: inactive
- Activity [28]: inactive
- Activity [29]: inactive
- Activity [30]: inactive
- Activity [31]: inactive
- Activity [32]: inactive
- bioavailability [33]: 100%
